# Measured values as given in article PMC12433486 (Redox Biology, 2025).
# Positions of bridges follow the written chain, without caps; N, C: chain ends. Non-standard residues stand in square brackets, D forms with d. Residues, ends and D or L forms follow the SMILES beside them. *: point of attachment. Heptanoyl(6-Me) = CC(C)CCCCC(=O)*; Dab = NCC[C@H](N)C(=O)O
# Experiments:
# CRKP (Clinical) = assay: MIC, broth microdilution; type: cell-based, Klebsiella pneumonia; conditions: 24 h; for MIC, CRKP (Clinical): gold complexes and antibiotics; for MIC: Klebsiella pneumoniae, read-out: MIC, CRKP (Clinical)
# Summary of the method: (§1)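 Broth microdilution per CLSI guidelines in 96-well plates with test compound, incubated at 37 °C for 24 h. Growth was read on a microplate reader.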
# CREC = assay: MIC, broth microdilution; type: cell-based, Escherichia coli; conditions: 24 h; for MIC, CREC: gold complexes and antibiotics; for MIC: Escherichia coli, read-out: MIC, CREC
# Summary of the method: as §1
# CRAB (Clinical) = assay: MIC, broth microdilution; type: cell-based; conditions: 24 h; for MIC, CRAB (Clinical): gold complexes and antibiotics; for MIC: read-out: MIC, CRAB (Clinical)
# Summary of the method: as §1
# CREC (Clinical) = assay: MIC, broth microdilution; type: cell-based, Escherichia coli; conditions: 24 h; for MIC, CREC (Clinical): gold complexes and antibiotics; for MIC: Escherichia coli, read-out: MIC, CREC (Clinical)
# Summary of the method: as §1
# CRPA = assay: MIC, broth microdilution; type: cell-based, Pseudomonas aeruginosa; conditions: 24 h; for MIC, CRPA: gold complexes and antibiotics; for MIC: Pseudomonas aeruginosa, read-out: MIC, CRPA
# Summary of the method: as §1
# VISA = assay: MIC, broth microdilution; type: cell-based, Staphylococcus aureus; conditions: gold complexes and antibiotics, 24 h
# Summary of the method: as §1
# CRPA (Clinical) = assay: MIC, broth microdilution; type: cell-based, Pseudomonas aeruginosa; conditions: 24 h; for MIC, CRPA (Clinical): gold complexes and antibiotics; for MIC: Pseudomonas aeruginosa, read-out: MIC, CRPA (Clinical)
# Summary of the method: as §1
# CRKP [1] = assay: MIC, broth microdilution; type: cell-based, Klebsiella pneumonia; conditions: 24 h; for MIC, CRKP: gold complexes and antibiotics; for MIC: Klebsiella pneumoniae, read-out: MIC, CRKP
# Summary of the method: as §1
# CRKP [2] = assay: Cell membrane integrity; type: cell-based, Klebsiella pneumonia; conditions: 0-40 μM, 4 h, vs control
# Summary of the method: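 Membrane integrity read from PI uptake: CRKP exposed to test compound at 0, 10, 20 or 40 μM, then analysed by single-parameter flow cytometry collecting 100,000 cells per sample.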
# CRKP [3] = assay: Intracellular superoxide radical detection; type: cell-based, Klebsiella pneumonia; conditions: 4 h
# Summary of the method: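 Mid-log CRKP (OD600 0.6) loaded with DHE for 20 min at 37 °C with shaking, treated with test compound at 0, 10, 20 or 40 μM for 4 h, and washed three times in ice-cold PBS. Flow cytometry collected 100,000 cells. For HPLC, cells at OD600 0.3 took up 20 μM DHE for 20 min, were exposed to 0 or 80 μM for 4 h and washed, with synthesized 2-OH E+ as reference.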
# recombinant CRKP TrxR = assay: Inhibition of recombinant CRKP TrxR; type: biochemical, Klebsiella pneumonia; conditions: read-out: IC50, recombinant CRKP TrxR; DTNB reduction assay
# Summary of the method: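 TrxR activity read by DTNB reduction assay (NADPH plus DTNB, A412 change over 5 min at 37 °C). Ki came from varying DTNB 0–2 mM and test compound 0–40 μM, fitted to a competitive inhibition model. Reversibility: NADPH-prereduced enzyme (100 μM, 10 min) was treated with 30 μM compound for 30 min, then NAP-5 desalted. Alternatively, after 30 min RT exposure, enzyme was dialysed 4 h at 4 °C (15,000 Da cutoff).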
# CRKP [4] = assay: Time-killing assay; type: cell-based, Klebsiella pneumonia; conditions: 0-80 μM
# Summary of the method: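 Overnight CRKP culture diluted 2000-fold and grown to OD600 0.4–0.6, then diluted to OD600 0.1 and plated in 96-well format. Test compound added at 0, 10, 20, 40 or 80 μM. Growth read hourly by microplate reader for 12 h.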
# cellular GR in CRKP = assay: Cellular GR activity assay; type: cell-based, Klebsiella pneumonia; conditions: CRKP treated 4 h, GR assay kit
# Summary of the method: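 CRKP overnight culture diluted and regrown to mid-log phase (OD600 0.6), then treated with test compound. Cellular glutathione reductase activity measured with a commercial GR activity kit.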
# recombinant CRKP GR = assay: Inhibition of recombinant CRKP GR; type: biochemical, Klebsiella pneumonia
# Summary of the method: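 Purified CRKP GR (final 2 nM) in 50 mM Tris-HCl pH 7.5 with 2 mM EDTA was preincubated with test compound at 37 °C for 30 min. GSSG and NADPH were then added, with A340 read at 10 s and after 5 min at 37 °C. Ki came from varying GSSG 0–5 mM and compound 0–20 μM under a competitive model. Reversibility: 30 min RT exposure, then NAP-5 desalting (1 mM GSSG, 300 μM NADPH) or 4 °C, 4 h dialysis (15,000 Da cutoff).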
# DNA from CRKP = assay: DNA degradation assay; parameters: species or system Klebsiella pneumonia; conditions: purified CRKP DNA, 30 min
# Summary of the method: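 Genomic DNA extracted from CRKP with a kit and checked by micro-spectrophotometry and agarose gel. DNA mixed with varying concentrations of test compound on ice for 30 min, also with 10 mM H2O2 for 30 min. DNA (30 ng/μL) additionally incubated with 40 μM for 2 h on ice. Degradation read by EB-stained polyacrylamide gel electrophoresis.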
# CRKP [5] = assay: Checkerboard microdilution assay; type: cell-based, Klebsiella pneumonia; conditions: for MIC of antibiotic: antibiotic alone; for FIC index (Au10): antibiotic in combination with Au10, CRKP; for FIC index (Au17): antibiotic in combination with Au17, CRKP; for FIC index (Auranofin): antibiotic in combination with auranofin
# Summary of the method: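 Checkerboard: overnight cultures diluted 1000-fold, regrown to mid-log phase (OD600 0.6), diluted per CLSI and seeded in 96-well plates. Varying concentrations of gold test compound combined with varying antibiotic concentrations. Incubated 37 °C for 24 h, growth read at OD600. FICI calculated by a previously described method.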
# cellular TrxR in CRKP = assay: Cellular TrxR activity assay; type: cell-based, Klebsiella pneumonia; conditions: read-out: IC50, cellular TrxR; CRKP treated 4 h, TrxR assay kit
# Summary of the method: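 Overnight CRKP culture diluted and regrown to mid-log phase (OD600 0.6). Suspensions exposed to test compound at 0, 2.5, 5, 10 or 20 μM for 4 h. Cellular TrxR activity measured with a commercial TrxR activity kit.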
# CRKP [6] = assay: Murine peritonitis infection model; type: in vivo, BALB/c mice; conditions: six mice per group, treated 1 h after i.p. CRKP
# Summary of the method: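 Female BALB/c mice (18–20 g) randomized, six per group, and given 200 μL CRKP suspension i.p. Treatment began 1 h after infection: saline/PBS control, comparator antibiotic or test compound. Survival recorded over 48 h.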
Structure (SMILES),"MIC, CRKP (Clinical) (CRKP (Clinical)) [µM]","MIC, CREC (CREC) [µM]","MIC, CRAB (Clinical) (CRAB (Clinical)) [µM]","MIC, CREC (Clinical) (CREC (Clinical)) [µM]","MIC, CRPA (CRPA) [µM]","MIC, VISA (VISA) [µM]","MIC, CRPA (Clinical) (CRPA (Clinical)) [µM]","MIC, CRKP (CRKP [1]) [µM]",MIC of antibiotic (CRKP [5]; CRKP) [µM],FIC index (Au10) (CRKP [5]),FIC index (Au17) (CRKP [5]),FIC index (Auranofin) (CRKP [5]; CRKP),MIC (CRKP (Clinical)) [µM],MIC (CREC) [µM],MIC (CRAB (Clinical)) [µM],MIC (CREC (Clinical)) [µM],MIC (CRPA) [µM],MIC (CRPA (Clinical)) [µM],MIC (CRKP [1]) [µM],further results
"COc1ccc2ccc([O-])c(C=NC3CCCCC3N=Cc3cc(F)ccc3[O-])c2c1.F[P-](F)(F)(F)(F)F.[Au+3] [Au4, [1-((E)-(((1S,2R)-2-(((E)-5-fluoro-2-hydroxybenzylidene)amino)cyclohexyl)imino)methyl)-7-methoxynaphthalen-2-ol] Au(III) hexafluorophosphate]",10,20,>20,20,>20,>20,>20,10,–,–,–,–,–,–,–,–,–,–,–,–
CC(=O)OC[C@H]1O[C@@H]([S-])[C@H](OC(C)=O)[C@@H](OC(C)=O)[C@@H]1OC(C)=O.CCP(CC)CC.[Au+] [Auranofin],>20,>20,20,>20,>20,0.5,>20,>20,–,–,–,–,–,–,–,–,–,–,–,"PI red fluorescence intensity (membrane integrity) (CRKP [2]): did not show a significant difference; 2-OH E+ formation (HPLC) (CRKP [3]; 80 μM): no detectable 2-OH E^+; intracellular ROS (superoxide, DHE probe) (CRKP [3]; 10, 20, 40 μM, vs control): did not induce ROS generation; IC50 (recombinant CRKP TrxR): 27.2 µM; bacterial growth over 12 h (CRKP [4]): only a marginal inhibitory effect; IC50, cellular GR (cellular GR in CRKP): did not show any inhibitory effects; inhibition of recombinant GR at 40 μM (recombinant CRKP GR): did not exhibit inhibitory effects; DNA degradation (gel electrophoresis) (DNA from CRKP): did not demonstrate DNA degradation effect; interaction with cefepime or meropenem (CRKP [5]; checkerboard, CRKP): did not exhibit any synergistic interaction; IC50 (cellular TrxR in CRKP): 11.6 µM"
CO/N=C(\C(=O)N[C@@H]1C(=O)N2C(C(=O)[O-])=C(C[N+]3(C)CCCC3)CS[C@H]12)c1csc(N)n1 [Cefepime],–,–,–,–,–,–,–,–,20,0.45,0.70,0.525,–,–,–,–,–,–,–,"MIC of antibiotic in the presence of Au10 (CRKP [5]; Au10 2 μM, CRKP): 5 µM"
CC(C)CCCCC(=O)N[C@@H](CCN)C(=O)N[C@H](C(=O)N[C@@H](CCN)C(=O)N[C@H]1CCNC(=O)[C@H]([C@@H](C)O)NC(=O)[C@H](CCN)NC(=O)[C@H](CCN)NC(=O)[C@H](CC(C)C)NC(=O)[C@@H](CC(C)C)NC(=O)[C@H](CCN)NC1=O)[C@@H](C)O [Colistin B] ({Heptanoyl(6-Me)}-[Dab]T[Dab][Dab][Dab][dL]L[Dab][Dab]T; lactam 4-C),–,–,–,–,–,–,–,–,–,–,–,–,100,1,3,1,3,3,50,mice surviving more than 24 h (CRKP [6]): no mice
C[C@@H](O)[C@H]1C(=O)N2C(C(=O)O)=C(SCCN=CN)C[C@H]12 [Imipenem],–,–,–,–,–,–,–,–,–,–,–,–,100,50,200,100,200,100,200,–
C[C@@H](O)[C@H]1C(=O)N2C(C(=O)O)=C(S[C@@H]3CN[C@H](C(=O)N(C)C)C3)[C@H](C)[C@H]12 [Meropenem],–,–,–,–,–,–,–,–,40,0.35,0.45,0.625,–,–,–,–,–,–,–,–
